Consider 4 compounds from publication PMC8711093 (Nature, 2021).

Each structure is given as a SMILES string. Changes are numbered by the printed parent chain. “Also recorded” adds a separate entry of the source.

Data set [1] concerns nerve-injured rats. The data set can be described thus: Conditioned place preference. The following applies: intrathecal; for time spent in the drug paired chamber: nerve-injured rats, n=8. The data set is classed as in vivo, rat. The method in brief: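 Male and female Sprague-Dawley rats, 10-16 weeks, with partial sciatic nerve ligation and lumbar intrathecal catheters. Three-chamber box; pre-conditioning began 10 days post-surgery, excluding rats spending >80% of time in one chamber. Vehicle (DMSO/saline 60:40 or saline) was paired with one chamber in the morning and intrathecal drug with the opposite chamber 4 h later, counterbalanced. Rats were recorded 15 min with free access 20 h later; n = 8/group; morphine positive control.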

Data set [2] concerns rats. The data set can be described thus: Rotarod. The class given is in vivo, rat.
For data set [3], the system named is dorsal horn neurons. Briefly: Spinal cord slice electrophysiology. The class given is cell-based, rat. The following applies: for increase in eEPSC amplitude from baseline: reversal of the ADO tone; for sEPSC frequency and amplitude: nerve-injured rats, superfusion, reversed by DPCPX, n=8. Put shortly:
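Parasagittal lumbar cord slices (340 μm) from PNL and sham Sprague-Dawley rats, 9-15 weeks, cut in ice-cold sucrose ACSF and superfused at 2 ml/min, 34°C. Whole-cell voltage clamp at −70 mV in lamina I-II neurons; Cs-based internal with QX-314. eEPSCs evoked by dorsal root stimulation (C and A fibre) with gabazine 10 μM and strychnine 0.5 μM. Test compound superfused after stable baseline, then 1 μM DPCPX.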

Data set [4] addresses T1, human A1R expressed in CHO cells (Homo sapiens, UniProt P30542).
T1 sequence (P30542 1-326): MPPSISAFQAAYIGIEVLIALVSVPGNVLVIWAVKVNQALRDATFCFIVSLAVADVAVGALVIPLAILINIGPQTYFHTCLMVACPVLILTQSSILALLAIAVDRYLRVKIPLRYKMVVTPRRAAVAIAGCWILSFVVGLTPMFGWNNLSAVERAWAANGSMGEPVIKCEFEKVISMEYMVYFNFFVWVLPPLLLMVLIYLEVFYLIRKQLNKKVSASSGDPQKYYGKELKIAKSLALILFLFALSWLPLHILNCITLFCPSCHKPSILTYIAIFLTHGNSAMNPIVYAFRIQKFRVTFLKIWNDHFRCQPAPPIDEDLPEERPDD
The data set is classed as cell-based. Put shortly: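 FlpIN-CHO cells stably expressing WT A1R, grown in DMEM with 20 mM HEPES, 5% FBS and hygromycin B; seeded at 20,000 cells/well overnight. At 37°C in HEPES-buffered saline with rolipram, pH 7.45: 30 min preincubation, 10 min test compound, then 3 μM forskolin ± increasing ADO for 30 min. Stopped with ice-cold ethanol; cAMP expressed as % of forskolin response.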

The subject of data set [5] is nerve-injured rats. The data set is classed as in vivo, rat. The following applies: intrathecal. Put shortly: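 Sciatic nerve partially ligated (one third to one half) under isoflurane; allodynia confirmed at day 14. Intrathecal catheters placed at day 12 in male and female Sprague-Dawley rats, 9-14 weeks. After baseline, blinded 10 μL dose (DMSO/saline 60:40) plus 25 μL saline flush. Von Frey filaments 0.52-14.8 g, up-down method, over a time course, including 1 h post-dose. n = 8-10; catheter placement checked with lignocaine.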

Data set [6] deals with rat atrial beat rate. Briefly: Isolated rat atrial experiments. The following applies: isolated rat atria, concentration-response.
Data set [7] is described as follows: Stability in human plasma. The class given is in vitro ADME.
Data set [8] can be described thus: Stability in rat plasma. The data set is classed as in vitro ADME.
For data set [9], the target named is T2, mutant A1R (Homo sapiens, UniProt P30542, F275V).
T2 sequence (P30542 1-326 F275V): T1 sequence (P30542 1-326) with F275V
The class given is binding. The following applies: F275^7.40V.

Data set [10] has as its target T3, mutant A1R (Homo sapiens, UniProt P30542, L242A/L245A).
T3 sequence (P30542 1-326 L242A/L245A): T1 sequence (P30542 1-326) with L242A, L245A
The data set is classed as binding. The following applies: alanine mutation of both L242^6.43 and L245^6.46.

Data set [11] has as its target T4, mutant A1R (Homo sapiens, UniProt P30542, L276A).
T4 sequence (P30542 1-326 L276A): T1 sequence (P30542 1-326) with L276A
The class given is binding. The following applies: L276^7.41A.

In data set [12] the target is T5, mutant A1R (Homo sapiens, UniProt P30542, M283V).
T5 sequence (P30542 1-326 M283V): T1 sequence (P30542 1-326) with M283V
The data set is classed as binding. The following applies: M283^7.48V.

For data set [13], the target named is T6, mutant A1R (Homo sapiens, UniProt P30542, S246A).
T6 sequence (P30542 1-326 S246A): T1 sequence (P30542 1-326) with S246A
The data set is classed as binding. The following applies: S246^6.47A.

In data set [14] the test system is mutant A1R. The data set is classed as binding, human. The following applies: bulkier side chains at position 7.44 (G279^7.44).
Data set [15] has as its target T7, A1R alone reconstituted in rHDL (Homo sapiens, UniProt P30542).
T7 sequence (P30542 1-326): T1 sequence (P30542 1-326)
The data set can be described thus: [3H]DPCPX dissociation at A1R-rHDL particles, absence of G protein. The class given is binding. The following applies: 30 μM MIPS521, SLV320 isotopic dilution. Put shortly: (§1)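 Purified A1R reconstituted into MSP1D1 nanodiscs (POPC:POPG 3:2; molar ratio 1:10:800) for 1 h at 4°C, then Bio-beads overnight; empty discs removed on anti-Flag resin. Particles ± Gi2 heterotrimer (1:50 molar) were equilibrated 1 h with 2 nM [3H]DPCPX ± 30 μM test compound. Dissociation started with excess SLV320, filtered on GF/C and counted. Fitted to mono-exponential decay; n = 3-5, duplicate.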

For data set [16], the target named is A1R-rHDL particles with Gi2 heterotrimeric protein (Homo sapiens, UniProt P30542). The data set can be described thus: [3H]DPCPX dissociation at A1R-rHDL particles with saturating Gi2. The data set is classed as binding. The following applies: 30 μM MIPS521; saturating concentration of Gi2; SLV320 isotopic dilution. Put shortly:
as §1

The mark [17] stands for this setting: intrathecal, compared to vehicle controls, n=3-4.
Where [18] appears, read: operational model, ADO, 3 μM forskolin.

Chain of A1R-rHDL particles with Gi2 heterotrimeric protein (P62873 whole entry, one chain of several): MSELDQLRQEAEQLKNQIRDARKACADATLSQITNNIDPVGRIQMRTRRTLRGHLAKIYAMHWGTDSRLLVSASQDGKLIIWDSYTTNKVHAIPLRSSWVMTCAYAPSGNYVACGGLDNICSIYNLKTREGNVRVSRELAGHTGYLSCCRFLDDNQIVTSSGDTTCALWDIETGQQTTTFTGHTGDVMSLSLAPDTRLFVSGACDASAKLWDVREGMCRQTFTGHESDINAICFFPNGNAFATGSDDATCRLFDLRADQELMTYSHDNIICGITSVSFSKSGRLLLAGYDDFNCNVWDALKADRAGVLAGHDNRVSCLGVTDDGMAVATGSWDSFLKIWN
Chain of A1R-rHDL particles with Gi2 heterotrimeric protein (P59768 2-68, one chain of several, further chain): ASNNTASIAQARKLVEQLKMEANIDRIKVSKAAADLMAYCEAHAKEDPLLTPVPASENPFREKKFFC
Chain of A1R-rHDL particles with Gi2 heterotrimeric protein (P04899 2-355, one chain of several, further chain): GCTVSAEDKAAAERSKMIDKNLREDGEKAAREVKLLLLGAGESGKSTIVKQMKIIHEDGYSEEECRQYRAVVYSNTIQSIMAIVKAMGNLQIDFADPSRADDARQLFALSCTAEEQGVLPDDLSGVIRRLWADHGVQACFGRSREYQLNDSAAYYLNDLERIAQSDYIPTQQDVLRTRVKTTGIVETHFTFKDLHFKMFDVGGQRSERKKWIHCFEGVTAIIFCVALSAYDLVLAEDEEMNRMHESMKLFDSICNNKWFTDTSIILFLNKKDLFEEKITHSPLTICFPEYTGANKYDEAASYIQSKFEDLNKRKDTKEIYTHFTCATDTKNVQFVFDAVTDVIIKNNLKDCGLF

Take `CN1CC[C@]23c4c5ccc(O)c4O[C@H]2[C@@H](O)C=C[C@H]3[C@H]1C5` [morphine, reference compound]: in data set [1] (10 μg), the “time spent in the drug paired chamber” value was “increased the time nerve-injured rats spent in the drug paired chamber”. Also, the “rotarod latency to fall / motor function” value in data set [2] (setting [17]) is recorded as “reduces rotarod latency to fall”.

As to `CCCn1c(=O)c2[nH]c(C3CCCC3)nc2n(CCC)c1=O` [DPCPX, reference compound], the results for the “increase in eEPSC amplitude from baseline” value in data set [3] (nerve-injured animals) and in data set [3] (sham controls) were 19.7 ± 6.1% and 7.89 ± 2.7%, respectively.

As for `Nc1scc(-c2cc(C(F)(F)F)cc(C(F)(F)F)c2)c1C(=O)c1ccc(Cl)cc1` [MIPS521], in data set [4] (operational model of allosterism and agonism, ADO, 3 μM forskolin, n=3), the “affinity for the A1R allosteric site, pKB” value was 4.95 ± 0.40. Moreover, the “positive cooperativity with ADO, Log αβ” value in data set [4] (setting [18]) came to 1.81 ± 0.53. Further, in data set [4] (operational model, recombinant CHO cells), the “direct allosteric agonism / signaling efficacy, Log τB” value worked out at 0.96 ± 0.34. Also, in data set [3], the “sEPSC frequency and amplitude” value is “reduced”. In addition, the “pEC50 for reducing eEPSCs” value in data set [3] (spinal cord from nerve-injured animals, n=4-12) was 6.9 ± 0.4. Besides, in data set [5] (compared with VCP171), the “mechanical hyperalgesia (paw withdrawal threshold)” value is on record as “reversed the mechanical hyperalgesia at lower concentrations than VCP171”. Further, in data set [1] (10 μg), the “time spent in the drug paired chamber” value is on record as “increased the time nerve-injured rats spent in the drug paired chamber”. Further, the spontaneous pain result in data set [1] (lower dose than VCP171 (10 μg)) is given as “significantly reduced spontaneous pain”. Besides, the “rotarod latency to fall / motor function” value in data set [2] (setting [17]) is recorded as “neither MIPS521 nor VCP171 affected motor function; also recorded: not significantly different to vehicle controls”. Further, in data set [6], the “effect on rat atrial beat rate” value is “minimal effect”. Moreover, the stability in plasma entry in data set [7] (4-hour incubation period) and in [8] (4-hour incubation period) was “stable” each time. For the same compound, the “change in PAM affinity (pKB) vs wild type” value in [9] is “decrease in affinity”; in [10], “no effect on affinity”; in data set [11], “significantly decreased MIPS521 affinity”; in [12], “significantly reduced the affinity”; in data set [13] it was “significant decrease in both PAM affinity and cooperativity”; in [14] it was “significant loss of both modulator affinity and cooperativity”. Also, the “change in binding cooperativity (log α) with NECA vs wild type” value in data set [10] was “significant decrease in PAM cooperativity”; in data set [13], “significant decrease in both PAM affinity and cooperativity”; in data set [14] it was “significant loss of both modulator affinity and cooperativity”. The “effect on dissociation of pre-equilibrated [3H]DPCPX” value was “no effect” in data set [15] and “even more profound retardation” in data set [16].

In data set [4], `Nc1scc(-c2cccc(C(F)(F)F)c2)c1C(=O)c1ccccc1` [VCP171, (2-amino-4-(3-(trifluoromethyl)phenyl)thiophen-3-yl)(phenyl)methanone] had a Kb of 3.16 µM. Moreover, the “positive cooperativity with ADO, Log αβ” value in data set [4] (setting [18]) came out at 0.76 ± 0.25. Besides, in data set [3], the “sEPSC frequency and amplitude” value is listed as “reduced”. The “allodynia (paw withdrawal threshold)” value in [5] (30 μg) was “small reduction of allodynia”. Besides, the paw withdrawal threshold entry in data set [5] (1-10 μg) is on record as “no effect”. In data set [1] (30 μg (highest dose)), the spontaneous pain result is reported as “reduced spontaneous pain”. Further, the “time spent in the drug paired chamber” value in [1] (30 μg) is “increased the time nerve-injured rats spent in the drug paired chamber”. The “rotarod latency to fall / motor function” value was “neither MIPS521 nor VCP171 affected motor function” in [2] (both, Sprague Dawley, rat, in vivo) and “not significantly different to vehicle controls” in [2] (rat, in vivo). Also, the “time stable in plasma” value in [7] and in data set [8] was “at least 4 h” in each case.
